Laboratory results as given in ChEMBL document CHEMBL1156410, “Design and synthesis of a combinatorial chemistry library of 7-acyl, 10-acyl, and 7,10-diacyl analogues of paclitaxel (taxol) using solid phase synthesis” (J Nat Prod, 2002).
Values after ≈ are worked out from the molar mass of the structure shown.

Assays:
[1] = test system: A2780; assay: Cytotoxicity against human A2780 cells; format: functional, cell-based
[2] = Induction of tubulin polymerization by DAPI fluorescence method; conditions: read-out: I50
Summary of the method: (§1)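 Microplate assay in PMEG buffer (100 mM PIPES, 1 mM MgSO₄, 2 mM EGTA, 0.1 mM GTP, pH 6.9) containing ligand; DAPI final 10 µM, tubulin final 5 µM. Fluorescence followed at 37 °C, excitation 360/40 nm, emission 460/40 nm. Change in fluorescence normalized to the curve of 10 µM paclitaxel standard. Samples in duplicate, triplicate or quadruplicate; concentrations over 2 orders of magnitude tested.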

[3] = Induction of tubulin polymerization at 0.1 uM by DAPI fluorescence method relative to control; summary of the method: as §1
[4] = Induction of tubulin polymerization at 1 uM by DAPI fluorescence method relative to control; summary of the method: as §1
[5] = Induction of tubulin polymerization at 10 uM by DAPI fluorescence method relative to control; summary of the method: as §1

Row | Structure (SMILES) | IC50 [2] [nM] | Activity [3] [%] | Activity [4] [%] | Activity [5] [%] | IC50 [1] [µg/mL]
1 | CC(=O)O[C@@]12CO[C@@H]1C[C@H](OC(=O)CN1CCC(N3CCCC3)CC1)[C@@]1(C)C(=O)[C@H](O)C3=C(C)[C@@H](OC(=O)[C@H](O)[C@@H](NC(=O)c4ccccc4)c4ccccc4)C[C@@](O)([C@@H](OC(=O)c4ccccc4)[C@H]21)C3(C)C | 850 |  |  |  | 0.96 (≈ 0.954 µM)
2 | C/C=C/C(=O)O[C@H]1C(=O)[C@]2(C)[C@@H](OC(=O)CCl)C[C@H]3OC[C@@]3(OC(C)=O)[C@H]2[C@H](OC(=O)c2ccccc2)[C@]2(O)C[C@H](OC(=O)[C@H](O)[C@@H](NC(=O)c3ccccc3)c3ccccc3)C(C)=C1C2(C)C |  | 29 | 66 | 116 | 
3 | CCCC(=O)O[C@H]1C[C@H]2OC[C@@]2(OC(C)=O)[C@H]2[C@H](OC(=O)c3ccccc3)[C@]3(O)C[C@H](OC(=O)[C@H](O)[C@@H](NC(=O)c4ccccc4)c4ccccc4)C(C)=C([C@@H](OC(=O)CC)C(=O)[C@]12C)C3(C)C |  | 4 | 52 | 123 | 
4 | CCC(=O)O[C@H]1C(=O)[C@]2(C)[C@@H](OC(=O)C=C(C)C)C[C@H]3OC[C@@]3(OC(C)=O)[C@H]2[C@H](OC(=O)c2ccccc2)[C@]2(O)C[C@H](OC(=O)[C@H](O)[C@@H](NC(=O)c3ccccc3)c3ccccc3)C(C)=C1C2(C)C |  | 20 | 51 | 120 | 
5 | CCC(=O)O[C@H]1C(=O)[C@]2(C)[C@@H](OC(C)=O)C[C@H]3OC[C@@]3(OC(C)=O)[C@H]2[C@H](OC(=O)c2ccccc2)[C@]2(O)C[C@H](OC(=O)[C@H](O)[C@@H](NC(=O)c3ccccc3)c3ccccc3)C(C)=C1C2(C)C |  | 5 | 44 | 111 | 
6 | CCC(=O)O[C@H]1C(=O)[C@]2(C)[C@@H](OC(=O)CCl)C[C@H]3OC[C@@]3(OC(C)=O)[C@H]2[C@H](OC(=O)c2ccccc2)[C@]2(O)C[C@H](OC(=O)[C@H](O)[C@@H](NC(=O)c3ccccc3)c3ccccc3)C(C)=C1C2(C)C |  | 20 | 72 | 114 | 
7 | C/C=C/C(=O)O[C@H]1C(=O)[C@@]2(C)[C@H]([C@H](OC(=O)c3ccccc3)[C@]3(O)C[C@H](OC(=O)[C@H](O)[C@@H](NC(=O)c4ccccc4)c4ccccc4)C(C)=C1C3(C)C)[C@]1(OC(C)=O)CO[C@@H]1C[C@@H]2O |  | 26 | 80 | 117 | 
8 | C/C=C/C(=O)O[C@H]1C(=O)[C@]2(C)[C@@H](OC(=O)C3CC3)C[C@H]3OC[C@@]3(OC(C)=O)[C@H]2[C@H](OC(=O)c2ccccc2)[C@]2(O)C[C@H](OC(=O)[C@H](O)[C@@H](NC(=O)c3ccccc3)c3ccccc3)C(C)=C1C2(C)C |  | 27 | 41 | 109 | 
9 | CC(=O)O[C@@]12CO[C@@H]1C[C@H](OC(=O)CN1Cc3ccccc3C1)[C@@]1(C)C(=O)[C@H](O)C3=C(C)[C@@H](OC(=O)[C@H](O)[C@@H](NC(=O)c4ccccc4)c4ccccc4)C[C@@](O)([C@@H](OC(=O)c4ccccc4)[C@H]21)C3(C)C | 2040 |  |  |  | 
10 | CC(=O)O[C@@]12CO[C@@H]1C[C@H](OC(=O)CN1CCOCC1)[C@@]1(C)C(=O)[C@H](O)C3=C(C)[C@@H](OC(=O)[C@H](O)[C@@H](NC(=O)c4ccccc4)c4ccccc4)C[C@@](O)([C@@H](OC(=O)c4ccccc4)[C@H]21)C3(C)C | 1300 |  |  |  | 0.2 (≈ 0.213 µM)
11 | CC(=O)O[C@@]12CO[C@@H]1C[C@H](OC(=O)CN1CCN(C)CC1)[C@@]1(C)C(=O)[C@H](O)C3=C(C)[C@@H](OC(=O)[C@H](O)[C@@H](NC(=O)c4ccccc4)c4ccccc4)C[C@@](O)([C@@H](OC(=O)c4ccccc4)[C@H]21)C3(C)C | 590 |  |  |  | 0.67 (≈ 0.704 µM)
12 | CCC(=O)O[C@H]1C(=O)[C@]2(C)[C@@H](OC(=O)CC)C[C@H]3OC[C@@]3(OC(C)=O)[C@H]2[C@H](OC(=O)c2ccccc2)[C@]2(O)C[C@H](OC(=O)[C@H](O)[C@@H](NC(=O)c3ccccc3)c3ccccc3)C(C)=C1C2(C)C |  | 5 | 37 | 111 | 
13 | CC(=O)O[C@@]12CO[C@@H]1C[C@H](OC(=O)CN1CCN(Cc3ccc4c(c3)OCO4)CC1)[C@@]1(C)C(=O)[C@H](O)C3=C(C)[C@@H](OC(=O)[C@H](O)[C@@H](NC(=O)c4ccccc4)c4ccccc4)C[C@@](O)([C@@H](OC(=O)c4ccccc4)[C@H]21)C3(C)C | 7800 |  |  |  | 0.02 (≈ 0.0187 µM)
14 | CCC(=O)O[C@H]1C(=O)[C@@]2(C)[C@H]([C@H](OC(=O)c3ccccc3)[C@]3(O)C[C@H](OC(=O)[C@H](O)[C@@H](NC(=O)c4ccccc4)c4ccccc4)C(C)=C1C3(C)C)[C@]1(OC(C)=O)CO[C@@H]1C[C@@H]2O |  | 13 | 54 | 114 | 
15 | CCC(=O)O[C@H]1C(=O)[C@]2(C)[C@@H](OC(=O)C3CC3)C[C@H]3OC[C@@]3(OC(C)=O)[C@H]2[C@H](OC(=O)c2ccccc2)[C@]2(O)C[C@H](OC(=O)[C@H](O)[C@@H](NC(=O)c3ccccc3)c3ccccc3)C(C)=C1C2(C)C |  | 6 | 62 | 113 | 
16 | CC(=O)O[C@@]12CO[C@@H]1C[C@H](OC(=O)CN1CCNCC1)[C@@]1(C)C(=O)[C@H](O)C3=C(C)[C@@H](OC(=O)[C@H](O)[C@@H](NC(=O)c4ccccc4)c4ccccc4)C[C@@](O)([C@@H](OC(=O)c4ccccc4)[C@H]21)C3(C)C |  |  |  |  | 0.86 (≈ 0.917 µM)
17 | CCCCC(=O)O[C@H]1C[C@H]2OC[C@@]2(OC(C)=O)[C@H]2[C@H](OC(=O)c3ccccc3)[C@]3(O)C[C@H](OC(=O)[C@H](O)[C@@H](NC(=O)c4ccccc4)c4ccccc4)C(C)=C([C@@H](OC(=O)CC)C(=O)[C@]12C)C3(C)C |  | 10 | 51 | 102 | 

Now from value to compound, other results behind:

Row | IC50 [2] [nM] | Activity [3] [%] | Activity [4] [%] | Activity [5] [%] | Structure (SMILES) | IC50 [1] [µg/mL]
18 |  | 33 | 66 | 81 | C/C=C/C(=O)O[C@H]1C(=O)[C@]2(C)[C@@H](OC(=O)c3ccccc3)C[C@H]3OC[C@@]3(OC(C)=O)[C@H]2[C@H](OC(=O)c2ccccc2)[C@]2(O)C[C@H](OC(=O)[C@H](O)[C@@H](NC(=O)c3ccccc3)c3ccccc3)C(C)=C1C2(C)C | 
19 |  | 0 | 20 | 48 | CC(=O)O[C@@]12CO[C@@H]1C[C@H](OC(=O)CCl)[C@@]1(C)C(=O)[C@H](OC(=O)OCc3ccccc3)C3=C(C)[C@@H](OC(=O)[C@H](O)[C@@H](NC(=O)c4ccccc4)c4ccccc4)C[C@@](O)([C@@H](OC(=O)c4ccccc4)[C@H]21)C3(C)C | 
20 |  | 46 | 78 | 113 | CC(=O)O[C@@]12CO[C@@H]1C[C@H](O)[C@@]1(C)C(=O)[C@H](OC(=O)c3ccccc3)C3=C(C)[C@@H](OC(=O)[C@H](O)[C@@H](NC(=O)c4ccccc4)c4ccccc4)C[C@@](O)([C@@H](OC(=O)c4ccccc4)[C@H]21)C3(C)C | 
21 |  | 30 | 61 | 91 | CC(=O)O[C@@]12CO[C@@H]1C[C@H](OC(=O)C1CC1)[C@@]1(C)C(=O)[C@H](OC(=O)c3ccccc3)C3=C(C)[C@@H](OC(=O)[C@H](O)[C@@H](NC(=O)c4ccccc4)c4ccccc4)C[C@@](O)([C@@H](OC(=O)c4ccccc4)[C@H]21)C3(C)C | 
22 |  | 0 | 3 | 24 | CCC(=O)O[C@H]1C[C@H]2OC[C@@]2(OC(C)=O)[C@H]2[C@H](OC(=O)c3ccccc3)[C@]3(O)C[C@H](OC(=O)[C@H](O)[C@@H](NC(=O)c4ccccc4)c4ccccc4)C(C)=C([C@@H](OC(=O)OCc4ccccc4)C(=O)[C@]12C)C3(C)C | 
23 |  | 10 | 32 | 33 | CC(=O)O[C@@]12CO[C@@H]1C[C@H](OC(=O)c1ccccc1)[C@@]1(C)C(=O)[C@H](OC(=O)OCc3ccccc3)C3=C(C)[C@@H](OC(=O)[C@H](O)[C@@H](NC(=O)c4ccccc4)c4ccccc4)C[C@@](O)([C@@H](OC(=O)c4ccccc4)[C@H]21)C3(C)C | 
24 |  | 29 | 56 | 92 | CC(=O)O[C@@]12CO[C@@H]1C[C@H](OC(=O)CCl)[C@@]1(C)C(=O)[C@H](OC(=O)c3ccccc3)C3=C(C)[C@@H](OC(=O)[C@H](O)[C@@H](NC(=O)c4ccccc4)c4ccccc4)C[C@@](O)([C@@H](OC(=O)c4ccccc4)[C@H]21)C3(C)C | 
25 |  | 10 | 39 | 43 | CC(=O)O[C@@]12CO[C@@H]1C[C@H](OC(=O)C=C(C)C)[C@@]1(C)C(=O)[C@H](OC(=O)OCc3ccccc3)C3=C(C)[C@@H](OC(=O)[C@H](O)[C@@H](NC(=O)c4ccccc4)c4ccccc4)C[C@@](O)([C@@H](OC(=O)c4ccccc4)[C@H]21)C3(C)C | 
26 |  | 34 | 83 | 115 | CC(=O)O[C@@]12CO[C@@H]1C[C@H](O)[C@@]1(C)C(=O)[C@H](OC(=O)OCc3ccccc3)C3=C(C)[C@@H](OC(=O)[C@H](O)[C@@H](NC(=O)c4ccccc4)c4ccccc4)C[C@@](O)([C@@H](OC(=O)c4ccccc4)[C@H]21)C3(C)C | 
27 |  | 0 | 33 | 97 | CCC(=O)O[C@H]1C(=O)[C@]2(C)[C@@H](OC(=O)c3ccccc3)C[C@H]3OC[C@@]3(OC(C)=O)[C@H]2[C@H](OC(=O)c2ccccc2)[C@]2(O)C[C@H](OC(=O)[C@H](O)[C@@H](NC(=O)c3ccccc3)c3ccccc3)C(C)=C1C2(C)C | 
28 |  | 22 | 52 | 78 | COc1cccc(C(=O)O[C@H]2C[C@H]3OC[C@@]3(OC(C)=O)[C@H]3[C@H](OC(=O)c4ccccc4)[C@]4(O)C[C@H](OC(=O)[C@H](O)[C@@H](NC(=O)c5ccccc5)c5ccccc5)C(C)=C([C@@H](OC(=O)c5ccccc5)C(=O)[C@]23C)C4(C)C)c1 | 
29 |  | 10 | 26 | 53 | CC(=O)O[C@@]12CO[C@@H]1C[C@H](OC(=O)C1CC1)[C@@]1(C)C(=O)[C@H](OC(=O)OCc3ccccc3)C3=C(C)[C@@H](OC(=O)[C@H](O)[C@@H](NC(=O)c4ccccc4)c4ccccc4)C[C@@](O)([C@@H](OC(=O)c4ccccc4)[C@H]21)C3(C)C | 
